Tests used:
[1] = target: GABA-A receptor; anion channel; test: Displacement of [3H]flumazenil from GABA-A receptor in bovine brain membranes; assay type: cell membranes, Bos taurus
[2] = target: GABA-A receptor; alpha-1/beta-2/gamma-2 (Rattus norvegicus, UniProt P18508+P62813+P63138); test: Displacement of [3H]flumazenil from rat GABA-Aalpha1 receptor plus beta-2-gamma-2 in HEK293 cells; assay type: cell-based
Outline: (§1)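 Membranes from HEK293 cells stably expressing rat GABA-A subtypes (37 °C, 5% CO2, DMEM/F-12 with 10% FBS). Cells harvested, homogenized in 10 mM potassium phosphate pH 7.4, centrifuged at 48 000g for 30 min at 4 °C, washed twice, resuspended in the same buffer plus 100 mM KCl. Incubated with 1-2 nM [3H]flumazenil for 1 h at 4 °C to equilibrium. Nonspecific binding defined with 10^-5 M diazepam.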

[3] = target: GABA A receptor alpha-2/beta-2/gamma-2 (Rattus norvegicus) (UniProt P18508+P23576+P63138); test: Inhibition of [3H]flumazenil binding to rat GABA-Aalpha2 receptor plus beta-2-gamma-2 at 10 uM in HEK293 cells; assay type: cell-based
[4] = target: GABA A receptor alpha-5/beta-3/gamma-2 (Rattus norvegicus, UniProt P18508+P19969+P63079); test: Displacement of [3H]flumazenil from rat GABA-Aalpha5 receptor plus beta-3-gamma-2 in HEK293 cells; assay type: cell-based; outline: as §1
[5] = target: GABA A receptor alpha-2/beta-2/gamma-2 (Rattus norvegicus, UniProt P18508+P23576+P63138); test: Displacement of [3H]flumazenil from rat GABA-Aalpha2 receptor plus beta-2-gamma-2 in HEK293 cells; assay type: cell-based; outline: as §1
[6] = target: GABA A receptor alpha-5/beta-3/gamma-2 (Rattus norvegicus) (UniProt P18508+P19969+P63079); test: Inhibition of [3H]flumazenil binding to rat GABA-Aalpha5 receptor plus beta-3-gamma-2 at 10 uM in HEK293 cells; assay type: cell-based

Sequence of GABA A receptor alpha-5/beta-3/gamma-2 (P18508 whole entry): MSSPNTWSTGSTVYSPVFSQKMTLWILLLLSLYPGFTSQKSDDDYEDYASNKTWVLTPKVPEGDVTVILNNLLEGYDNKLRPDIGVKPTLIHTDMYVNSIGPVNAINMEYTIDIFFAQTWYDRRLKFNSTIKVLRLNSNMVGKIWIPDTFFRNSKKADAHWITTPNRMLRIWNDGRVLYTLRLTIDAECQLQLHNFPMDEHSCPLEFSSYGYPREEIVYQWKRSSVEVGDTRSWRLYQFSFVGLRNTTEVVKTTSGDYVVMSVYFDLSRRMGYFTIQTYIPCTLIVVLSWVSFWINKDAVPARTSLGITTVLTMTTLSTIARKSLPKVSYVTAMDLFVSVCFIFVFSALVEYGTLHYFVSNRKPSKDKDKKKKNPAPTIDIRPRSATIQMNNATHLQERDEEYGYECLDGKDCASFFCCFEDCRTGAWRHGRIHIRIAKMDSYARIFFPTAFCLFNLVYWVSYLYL
Sequence of GABA A receptor alpha-5/beta-3/gamma-2 (P19969 whole entry): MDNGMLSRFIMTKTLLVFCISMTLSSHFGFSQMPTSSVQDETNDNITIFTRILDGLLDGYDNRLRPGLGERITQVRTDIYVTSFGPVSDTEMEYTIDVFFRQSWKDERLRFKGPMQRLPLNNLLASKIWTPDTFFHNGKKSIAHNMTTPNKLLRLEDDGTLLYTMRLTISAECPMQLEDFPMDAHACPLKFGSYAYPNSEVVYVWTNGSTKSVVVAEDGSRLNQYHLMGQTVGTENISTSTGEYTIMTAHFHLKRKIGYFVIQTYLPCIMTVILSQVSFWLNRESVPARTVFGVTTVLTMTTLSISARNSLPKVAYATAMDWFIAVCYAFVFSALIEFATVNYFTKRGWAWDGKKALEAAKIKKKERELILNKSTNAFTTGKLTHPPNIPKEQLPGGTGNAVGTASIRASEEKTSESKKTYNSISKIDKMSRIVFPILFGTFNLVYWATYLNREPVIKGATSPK
Sequence of GABA A receptor alpha-5/beta-3/gamma-2 (P63079 whole entry): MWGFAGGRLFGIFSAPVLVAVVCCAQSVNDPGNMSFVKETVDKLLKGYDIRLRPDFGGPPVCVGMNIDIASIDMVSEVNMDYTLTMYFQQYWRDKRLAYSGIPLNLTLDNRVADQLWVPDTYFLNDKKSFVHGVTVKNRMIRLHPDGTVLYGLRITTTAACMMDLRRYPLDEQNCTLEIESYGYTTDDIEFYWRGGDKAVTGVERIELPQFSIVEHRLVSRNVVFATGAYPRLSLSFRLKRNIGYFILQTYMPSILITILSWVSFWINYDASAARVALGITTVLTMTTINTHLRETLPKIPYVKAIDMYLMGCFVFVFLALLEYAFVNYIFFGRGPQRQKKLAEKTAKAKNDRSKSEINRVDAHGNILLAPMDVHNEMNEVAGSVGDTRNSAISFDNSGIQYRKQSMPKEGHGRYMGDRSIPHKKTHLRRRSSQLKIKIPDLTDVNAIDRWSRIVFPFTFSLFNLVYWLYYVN
Sequence of GABA A receptor alpha-2/beta-2/gamma-2 (P18508 whole entry): as the sequence (P18508 whole entry) above
Sequence of GABA A receptor alpha-2/beta-2/gamma-2 (P23576 whole entry): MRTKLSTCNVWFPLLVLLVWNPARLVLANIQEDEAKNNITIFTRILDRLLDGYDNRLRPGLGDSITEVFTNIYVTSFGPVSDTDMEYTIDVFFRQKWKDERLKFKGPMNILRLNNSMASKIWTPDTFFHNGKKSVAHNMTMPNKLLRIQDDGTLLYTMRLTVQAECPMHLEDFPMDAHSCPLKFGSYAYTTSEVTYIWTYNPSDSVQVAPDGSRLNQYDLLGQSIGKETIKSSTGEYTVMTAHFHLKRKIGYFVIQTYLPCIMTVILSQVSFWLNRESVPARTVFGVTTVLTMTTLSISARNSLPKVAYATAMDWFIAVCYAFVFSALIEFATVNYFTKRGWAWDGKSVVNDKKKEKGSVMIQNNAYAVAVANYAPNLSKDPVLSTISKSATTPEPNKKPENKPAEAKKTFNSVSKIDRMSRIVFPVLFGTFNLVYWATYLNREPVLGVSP
Sequence of GABA A receptor alpha-2/beta-2/gamma-2 (P63138 whole entry): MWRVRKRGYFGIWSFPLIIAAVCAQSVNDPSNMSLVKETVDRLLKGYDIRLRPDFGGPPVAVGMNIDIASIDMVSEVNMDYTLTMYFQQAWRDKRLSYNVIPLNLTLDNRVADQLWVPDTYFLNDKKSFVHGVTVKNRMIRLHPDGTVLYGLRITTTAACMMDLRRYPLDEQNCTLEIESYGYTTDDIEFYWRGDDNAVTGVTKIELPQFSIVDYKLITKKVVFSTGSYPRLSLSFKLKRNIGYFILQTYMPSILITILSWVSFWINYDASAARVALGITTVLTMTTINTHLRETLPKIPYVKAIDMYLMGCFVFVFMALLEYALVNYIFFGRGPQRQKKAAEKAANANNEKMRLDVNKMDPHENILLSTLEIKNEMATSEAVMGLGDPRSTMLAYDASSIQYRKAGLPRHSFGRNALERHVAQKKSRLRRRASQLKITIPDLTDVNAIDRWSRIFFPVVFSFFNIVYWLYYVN
Sequence of GABA-A receptor; alpha-1/beta-2/gamma-2 (P18508 whole entry): as the sequence (P18508 whole entry) above
Sequence of GABA-A receptor; alpha-1/beta-2/gamma-2 (P62813 whole entry): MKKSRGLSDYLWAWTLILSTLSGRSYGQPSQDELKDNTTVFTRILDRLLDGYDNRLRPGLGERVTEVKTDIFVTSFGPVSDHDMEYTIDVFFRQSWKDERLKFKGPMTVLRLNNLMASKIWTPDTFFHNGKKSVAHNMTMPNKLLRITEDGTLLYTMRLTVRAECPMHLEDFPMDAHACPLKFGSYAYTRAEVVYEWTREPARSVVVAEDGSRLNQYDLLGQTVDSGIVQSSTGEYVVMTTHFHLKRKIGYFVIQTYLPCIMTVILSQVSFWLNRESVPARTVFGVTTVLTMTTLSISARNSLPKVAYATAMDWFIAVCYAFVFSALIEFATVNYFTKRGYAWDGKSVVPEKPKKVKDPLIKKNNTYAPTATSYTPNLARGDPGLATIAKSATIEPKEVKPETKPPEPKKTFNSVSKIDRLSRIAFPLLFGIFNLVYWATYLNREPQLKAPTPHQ
Sequence of GABA-A receptor; alpha-1/beta-2/gamma-2 (P63138 whole entry): as the sequence (P63138 whole entry) above

SMILES | Ki [1] [µM] | other results
O=C(NCc1ccco1)C(=O)c1c[nH]c2ccccc12 | 0.324 | –
O=C(NCc1ccsc1)C(=O)c1c[nH]c2ccccc12 | 0.212 | –
O=C(NCc1cc2ccccc2[nH]1)C(=O)c1c[nH]c2ccccc12 | 1.13 | –
O=C(NCc1ncc[nH]1)C(=O)c1c[nH]c2ccc([N+](=O)[O-])cc12 | > 10 | –
O=C(NCc1ccc[nH]1)C(=O)c1c[nH]c2ccccc12 | 0.531 | Ki [2]: 0.271 µM; inhibition [3]: 47%; Ki [4]: 1.5 µM
O=C(NCc1ccco1)C(=O)c1c[nH]c2ccc([N+](=O)[O-])cc12 | 0.0126 | Ki [5]: 0.155 µM; Ki [2]: 0.02 µM; inhibition [6]: 28%
O=C(NCc1cccnc1)C(=O)c1c[nH]c2ccccc12 | 0.105 | –
O=C(NCc1cccnc1)C(=O)c1c[nH]c2ccc([N+](=O)[O-])cc12 | 0.483 | –
O=C(NCc1ccoc1)C(=O)c1c[nH]c2ccccc12 | 0.447 | –
O=C(NCc1cc[nH]c1)C(=O)c1c[nH]c2ccc([N+](=O)[O-])cc12 | 0.021 | Ki [5]: 0.154 µM; Ki [2]: 0.0092 µM; Ki [4]: 1.6 µM
O=C(NCc1ccc[nH]1)C(=O)c1c[nH]c2ccc([N+](=O)[O-])cc12 | 0.033 | Ki [5]: 0.585 µM; Ki [2]: 0.0735 µM; inhibition [6]: 5%
O=C(NCc1ccncc1)C(=O)c1c[nH]c2ccccc12 | 0.426 | –
O=C(NCc1ccccn1)C(=O)c1c[nH]c2ccccc12 | 6 | –
Cc1ccc(CNC(=O)C(=O)c2c[nH]c3ccc([N+](=O)[O-])cc23)o1 | 0.0156 | –
O=C(NCc1ccncc1)C(=O)c1c[nH]c2ccc([N+](=O)[O-])cc12 | 0.77 | –
Cn1cccc1CNC(=O)C(=O)c1c[nH]c2ccccc12 | 4.59 | –
O=C(NCc1cc2ccccc2[nH]1)C(=O)c1c[nH]c2ccc([N+](=O)[O-])cc12 | > 10 | –
O=C(NCc1ccoc1)C(=O)c1c[nH]c2ccc([N+](=O)[O-])cc12 | 0.022 | Ki [5]: 0.236 µM; Ki [2]: 0.0566 µM; inhibition [6]: 9%

The next lines start with results.

Ki [1] [µM] | SMILES | other results
0.285 | O=C(NCc1cccs1)C(=O)c1c[nH]c2ccccc12 | –
0.135 | Cn1cccc1CNC(=O)C(=O)c1c[nH]c2ccc([N+](=O)[O-])cc12 | –
1.75 | O=C(NCc1ncc[nH]1)C(=O)c1c[nH]c2ccccc12 | –
0.439 | O=C(NCc1ccccn1)C(=O)c1c[nH]c2ccc([N+](=O)[O-])cc12 | –
0.204 | O=C(NCc1cc[nH]c1)C(=O)c1c[nH]c2ccccc12 | Ki [2]: 0.272 µM; inhibition [3]: 46%; Ki [4]: 0.681 µM
0.148 | O=C(NCc1ccsc1)C(=O)c1c[nH]c2ccc([N+](=O)[O-])cc12 | –
0.249 | Cc1ccc(CNC(=O)C(=O)c2c[nH]c3ccccc23)o1 | –
0.128 | O=C(NCc1cccs1)C(=O)c1c[nH]c2ccc([N+](=O)[O-])cc12 | –
